Bioassay records deposited in PubChem by The Scripps Research Institute Molecular Screening Center.
OX1R antag-1: blocks the human orexin 1 receptor | O43613 | CHO/OX1R cells, Fluo-8 calcium fluorescence, orexin A | inhibition, % at 5 µM | actives 0.43% (n = 330,000) | AID 434989;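 active = inhibition above its plate's threshold, mean inhibition of all tested compounds on the plate plus 3 SD, cut at about 37% in these data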;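 also: 0% = orexin A challenge wells and 100% = SB-334867-A antagonist wells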
GalR3 antag: human GalR3 antagonism; O60755; HEK293 GalR3-CNG cAMP membrane potential fluorescence; galR3 body fused to GalR1 C-terminus; inhibition, % at 3 µM; actives 0.44% (n = 360,000); AID 651719;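 active = inhibition above the screen-wide average plus 3 SD, cut at about 13% in these data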;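 also: forskolin and galanin both at EC90 stimulate the cells; cAMP rise reported by CNG channel membrane potential dye signal; 0% = forskolin plus galanin with DMSO and 100% = forskolin alone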
Target sequence (O60755 1-299 limits assumed): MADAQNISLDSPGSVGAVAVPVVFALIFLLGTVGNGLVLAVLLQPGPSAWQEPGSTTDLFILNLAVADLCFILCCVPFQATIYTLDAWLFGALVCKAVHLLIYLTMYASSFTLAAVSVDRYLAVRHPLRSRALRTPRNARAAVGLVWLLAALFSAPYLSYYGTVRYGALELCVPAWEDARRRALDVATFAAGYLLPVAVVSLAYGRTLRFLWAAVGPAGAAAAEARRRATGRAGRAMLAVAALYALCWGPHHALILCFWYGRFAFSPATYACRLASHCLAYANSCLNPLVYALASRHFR
TAAR1 ag: agonists of human TAAR1 | Q96RJ0 | CHO RD-HGA16 TAAR1, Fluo-8 calcium fluorescence; vehicle wells 0%, saturating PEA agonist 100% | activation, % at 3 µM | actives 0.99% (n = 360,000);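 active = activation above the mean activation of all test compounds in the run plus 3 SD, cut at about 38% in these data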
Target sequence (Q96RJ0 whole entry, looked up): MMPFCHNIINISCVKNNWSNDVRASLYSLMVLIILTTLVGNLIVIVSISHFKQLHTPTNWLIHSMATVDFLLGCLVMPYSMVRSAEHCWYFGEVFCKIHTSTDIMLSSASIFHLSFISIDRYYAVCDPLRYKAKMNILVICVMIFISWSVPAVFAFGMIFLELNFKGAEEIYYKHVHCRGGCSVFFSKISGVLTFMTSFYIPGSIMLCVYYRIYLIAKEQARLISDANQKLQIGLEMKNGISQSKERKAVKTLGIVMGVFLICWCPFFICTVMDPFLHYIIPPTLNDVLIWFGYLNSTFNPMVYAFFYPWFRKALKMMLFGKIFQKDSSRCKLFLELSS
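test system = CHO RD-HGA16 cells carrying human TAAR1 plus Gα16 | schedule = 17-24 h seeding, 75 min 37 °C dye, 30 min RT | compound dosing = 3 µM single concentration | control set = DMSO and PEA EC100 | replicates = n 1 | signal = Fluo-8 fluorescence, 5 s baseline then 140 s kinetic read | measure = percent activation vs PEA EC100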
TAAR1 antagonist: antagonists of human TAAR1; Q96RJ0; CHO RD-HGA16 TAAR1, Fluo-8 calcium fluorescence, antagonist; inhibition, % at 3 µM; actives 1.5% (n = 360,000); AID 624466;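 active = inhibition above a per-plate cutoff, the mean inhibition of test compounds on that plate plus 3 SD, cut at about 49% in these data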;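 also: 0% = DMSO plus EC80 beta-PEA response and 100% = DMSO alone without agonist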
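Material: RD-HGA16 CHO cells with stable hTAAR1 and Gα16; Dosing: single nominal final test compound concentration of 3 µM; Schedule: seeding 17-24 h prior, 75-min 37 °C, 30-min RT dye loading; Detection: kinetic Fluo-8 calcium fluorescence measurement; Measure: % inhibition from peak post-agonist over basal fluorescence ratio; Benchmarks: vehicle and agonist controls.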
OX1R antag-2: OX1R (human) antagonism; O43613; OX1R-expressing cells, FRET antagonist read-out; inhibition, % at 6.6 µM; actives 1.8% (n = 330,000); AID 485270; in the data active = inhibition mostly above about 38%, no sharp cut-off; inactive = mostly below about 40%;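 also: 0% = agonist challenge alone and 100% = reference antagonist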
CHO parental Ca: signal in parental CHO cells, OX1R antagonist counter-screen; actives 0.63% (n = 330,000); parental CHO-K1, ATP-induced calcium, Fluo-8 fluorescence; AID 463079; inhibition, % at 5.6 µM;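 active = inhibition above that plate's mean sample inhibition plus 3 SD, cut at about 26% in these data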;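 also: 0% = ATP-challenged DMSO wells and 100% = DMSO wells without ATP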
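Test system: parental CHO cells; detection: calcium-sensitive Fluo-8 fluorescence; evaluation: percent inhibition of calcium signal; also added: ATP as calcium-mobilizing challenge; repeats: one well per compound; control set: ATP-challenged DMSO wells low, unchallenged DMSO wells high; compound: single nominal dose of 5.6 µM per compound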
TAAR1 ag conf: human TAAR1 agonism, confirmed | shares compounds with TAAR1 ag | CHO RD-HGA16 TAAR1, Fluo-8 calcium fluorescence; scaled: DMSO 0%, maximal phenethylamine 100% | activation, % at 3 µM | actives 82% (n = 2,400);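 active = activation above a cutoff set at the run's mean compound activation plus 3 SD, cut at about 39% in these data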
Ga16 nonsel ag: counter-screen for TAAR1 agonists: nonselective agonists in parental cells; shares compounds with TAAR1 ag; CHO-Ga16 parental, Fluo-8 calcium fluorescence; normalized to maximal ATP response, DMSO zero; activation, % at 3 µM; actives 50% (n = 2,400); AID 651787;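 active = activation above the run cutoff, the mean activation over all tested wells plus 3 SD, cut at about 12% in these data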;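 also: 0% = DMSO wells and 100% = maximal ATP response on the peak over basal ratio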
TAAR1 desens: counter-screen for human TAAR1 agonists: agonists that desensitize TAAR1; actives 46% (n = 2,400); CHO RD-HGA16 hTAAR1, Fluo-8 calcium, beta-PEA response inhibition; shares compounds with TAAR1 ag; inhibition, % at 3 µM; AID 651951;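 active = inhibition above the run cutoff, the mean inhibition of all test compounds plus 3 SD, cut at about 49% in these data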;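 also: beta-PEA stimulus applied at its EC80; loss of beta-PEA calcium signal after compound pretreatment read as receptor desensitization; 0% = DMSO with beta-PEA at EC80 and 100% = DMSO alone without agonist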
Ga16 nonsel ant: counter-screen for TAAR1 agonists: nonselective Ga16 antagonists; CHO-Ga16 ATP-induced calcium, Fluo-8 fluorescence; actives 39% (n = 2,400); inhibition, % at 3 µM; shares compounds with TAAR1 ag;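 active = inhibition above the plate's mean compound inhibition plus 3 SD, computed per plate, cut at about 22% in these data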;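 also: 0% = EC80 ATP with DMSO and 100% = DMSO wells without ATP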
* hit, by the source's call; · = no result shown. A selection: hits, their analogues and other compounds. The true share with any hit is near 4.2%.

SMILES	OX1R antag-1	GalR3 antag	TAAR1 ag	TAAR1 antagonist	OX1R antag-2	CHO parental Ca	TAAR1 ag conf	Ga16 nonsel ag	TAAR1 desens	Ga16 nonsel ant
C#CCOC(=O)CCC(=O)NCCc1ccccc1	-16.7	0.0	62.8*	76.8*	6.2	-6.7	84.4*	4.3	97.1*	10.9
O=C(CC1OC(=O)c2ccccc21)NCC1COc2ccccc2O1 (stereo not drawn)	-17.7	2.1	0.4	-15.1	11.5	-16.4	·	·	·	·
O=C(CCc1nnc2ccc(NCc3ccco3)nn12)Nc1ccccn1	-9.2	-2.5	1.6	-12.9	-2.7	-0.6	·	·	·	·
OCCCNCc1ccc(N(c2ccccc2)c2ccccc2)cc1	-24.1	-13.4	45.4*	-3.1	0.2	-2.5	72.8*	24.7*	27.1	16.2
CCc1ccc(NC(=O)CSc2nnc(-c3n[nH]c4ccccc34)n2-c2ccccc2)cc1	-19.4	-1.6	5.1	39.5	20.8	-16.3	·	·	·	·
Cc1c(C(=O)N2CCN(Cc3ccc4c(c3)OCO4)CC2)sc2ncnc(N3CCN(c4ccccc4)CC3)c12	-4.0	2.9	0.7	19.1	16.6	1.6	·	·	·	·
Cc1ccc(/C=N/NC(=O)c2nnn(-c3nonc3N)c2-c2ccc3c(c2)OCO3)s1	-4.7	-7.6	81.7*	41.6	43.0*	-2.2	97.2*	60.9*	39.7	20.2
O=C(O)c1cccc(CN2C(=O)S/C(=C/c3ccccc3[N+](=O)[O-])C2=O)c1	5.2	-5.1	12.6	-40.2	41.9	15.9	·	·	·	·
NC(Cc1ccc(C(F)(F)F)cc1)c1csc(Nc2nncc3ccccc23)n1 (stereo not drawn)	·	4.3	54.6*	36.2	·	·	140.5*	57.8*	105.8*	69.1*
CC1(C)CC[C@]2(C(=O)O)CC[C@]3(C)C(=CC[C@@H]4[C@@]5(C)CC[C@H](O[C@@H]6O[C@H](C(=O)O)[C@@H](O)[C@H](O[C@@H]7OC[C@H](O)[C@H](O)[C@H]7O)[C@H]6O)C(C)(C)[C@@H]5CC[C@]43C)[C@@H]2C1	110.8*	-4.7	109.2*	109.3*	33.6	100.4*	83.9*	66.0*	104.5*	94.8*
CCC(C)COC(c1ccccc1)(c1ccccc1)C(Oc1nc(C)cc(C)n1)C(=O)O (stereo not drawn)	-12.6	-6.4	80.5*	8.2	16.4	-24.8	128.3*	85.5*	14.1	8.5
O=C(NCCc1cccc(F)c1)[C@@H]1CSC2c3ccccc3C(=O)N21 (stereo partly drawn)	-12.3	-1.9	53.6*	13.7	19.6	-35.4	76.5*	2.7	43.1	15.4
CCS(=O)(=O)c1ccc2c(c1)N(S(=O)(=O)c1ccc(Cl)cc1)CC(C(=O)O)O2 (stereo not drawn)	-6.4	-6.7	5.4	10.9	40.3	0.2	·	·	·	·
Cc1cc(/C=C2\C(=N)N3N=C(c4ccco4)SC3=NC2=O)c(C)n1Cc1ccccc1	103.8*	-6.5	130.1*	103.0*	9.7	41.3*	107.3*	79.2*	104.2*	90.8*
NS(=O)(=O)c1ccc(CCNC(=O)C2CCC(CNS(=O)(=O)c3ccc(Br)s3)CC2)cc1 (stereo not drawn)	-15.1	-4.8	52.6*	71.5*	-1.6	1.4	40.9*	0.7	59.1*	6.8
O=C(O)c1ccc(N/N=C/c2ccc(-c3ccccc3Cl)o2)cc1	-19.1	-6.6	97.1*	36.9	-7.4	4.8	56.4*	39.1*	29.8	20.1
COc1cc2[nH]c(C(=O)NN)c(N)c2cc1OC	-5.0	·	·	·	37.4	-17.0	·	·	·	·
COc1cc(NS(=O)(=O)c2ccc(NC(=O)/C=C/c3cccc([N+](=O)[O-])c3)cc2)ncn1	-12.8	-2.9	6.5	4.9	13.5	-22.5	·	·	·	·
Nc1cc(C(=O)OCC(=O)N2CCCC2=O)ccc1Cl	6.6	-2.2	0.2	-2.9	4.1	-4.0	·	·	·	·
COCC(C)NC(=S)N1CCN(c2ccccc2Cl)CC1 (stereo not drawn)	-10.6	-7.0	0.8	10.8	8.4	-0.3	·	·	·	·
COCCn1c(SC(C)C(=O)Nc2ccc(Cl)cn2)nnc1-c1ccncc1 (stereo not drawn)	-21.1	2.8	0.6	-2.4	6.9	-1.2	·	·	·	·
Cc1ccc(OCc2nnc(SCC(=O)O)n2-c2ccccc2)cc1	-3.4	-1.3	0.5	-34.9	10.4	-17.9	·	·	·	·
COc1ccc(C(=O)NNC(=S)NC(=O)c2cccc([N+](=O)[O-])c2)cc1	-15.8	-3.0	65.9*	17.4	9.5	-17.2	88.0*	63.6*	36.5	26.5*
COc1cc(C(=O)NNC(=S)NC(=O)c2ccccc2C)cc(OC)c1OC	21.8	-1.8	63.4*	-4.4	11.5	-0.4	32.9	44.0*	5.5	11.4
Cc1csc2c(N3CCN(S(=O)(=O)c4ccc(Cl)cc4)CC3)ncnc12	-11.1	-8.6	2.1	-16.9	9.2	-9.3	·	·	·	·
SMILES	OX1R antag-1	GalR3 antag	TAAR1 ag	TAAR1 antagonist	OX1R antag-2	CHO parental Ca	TAAR1 ag conf	Ga16 nonsel ag	TAAR1 desens	Ga16 nonsel ant
CCc1ccc(N(C(=O)c2snc(C(N)=O)c2N)C(C(=O)NC2CCCC2)c2ccco2)cc1 (stereo not drawn)	-18.5	-7.8	12.4	45.4	26.3	-18.8	·	·	·	·
Cc1cscn1	-4.3	-1.7	3.4	-9.8	4.0	-3.2	·	·	·	·
Cc1ccc2nc(-c3cccc(NC(=O)c4ccco4)c3)[nH]c2c1	-9.7	0.1	9.0	37.9	57.1	-29.2	·	·	·	·
CCCc1nc2ccc(Br)cn2c1Cc1cccc(Cl)c1	·	-6.7	-2.1	15.5	·	·	·	·	·	·
O=C(COC(=O)c1ccccc1NCCO)NCCc1ccccc1	-8.5	0.5	10.9	-10.6	7.1	-18.1	·	·	·	·
O=C(Nc1ccc(N2CCOCC2)nc1)c1ccc(Cl)cc1	-1.4	-4.5	0.9	-0.9	12.7	-3.9	·	·	·	·
COc1cccc(NC(=O)CN(C)C(=O)COc2cc(C)ccc2Cl)c1	-12.7	2.2	1.4	-13.1	17.5	-6.6	·	·	·	·
CC(=O)c1sc2nc(SCC(=O)NCCc3ccccc3)[nH]c(=O)c2c1C	-2.6	-0.5	89.7*	43.3	4.4	-10.4	96.8*	19.1*	56.3*	-0.7
NC(COCc1ccccc1)c1csc(NC(=O)Nc2cccc(Cl)c2)n1 (stereo not drawn)	·	-8.0	58.0*	42.8	·	·	50.7*	21.6*	47.1	41.0*
